# Results taken from article PMC2864799 (Assay and drug development technologies, 2010).
# pIC50: −log10 of the molar value.
# Tests used:
# Type in all cases: biochemical
# [1] = test system: GSTs (hGST A1-1, mGST A4-4, hGST M1-1, hGST P1-1, S. japonicum GST); assay: 1,536-well luminescence GST inhibition assay, all GSTs tested
# Outline: (§1)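 GST at 5 nM (hGST P1-1 125 nM) with GSH in 50 mM HEPES pH 7.5, 0.01% Tween-20. Pin-added test compound (1:2 16-point or 1:3 8-point series), 10 or 15 min RT. Substrate: PBI 1155 20 μM (S. japonicum), PBI 3773 10 μM (A1-1, M1-1, A4-4), PBI 1158 100 μM (P1-1). Reaction 40 min (P1-1 60 min) RT, then luciferase detection reagent and luminescence read. Percent inhibition from median catalyzed and no-enzyme controls; duplicate wells; curve-fitted IC50.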
# S. japonicum GST = S. japonicum GST (Schistosoma japonicum, UniProt P08515); assay: 1,536-well luminescence GST inhibition assay, S. japonicum GST
# S. japonicum GST, sequence (P08515 whole entry): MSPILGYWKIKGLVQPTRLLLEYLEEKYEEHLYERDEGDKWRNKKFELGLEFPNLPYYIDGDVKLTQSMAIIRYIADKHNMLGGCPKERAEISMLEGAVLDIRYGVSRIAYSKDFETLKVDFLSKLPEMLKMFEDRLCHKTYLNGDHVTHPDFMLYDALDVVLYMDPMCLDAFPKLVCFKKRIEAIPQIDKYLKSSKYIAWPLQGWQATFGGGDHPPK
# Outline: as §1
# hGST P1-1 = hGST P1-1 (Homo sapiens, UniProt P09211); assay: 1,536-well luminescence GST inhibition assay, hGST P1-1
# hGST P1-1, sequence (P09211 2-210 limits assumed): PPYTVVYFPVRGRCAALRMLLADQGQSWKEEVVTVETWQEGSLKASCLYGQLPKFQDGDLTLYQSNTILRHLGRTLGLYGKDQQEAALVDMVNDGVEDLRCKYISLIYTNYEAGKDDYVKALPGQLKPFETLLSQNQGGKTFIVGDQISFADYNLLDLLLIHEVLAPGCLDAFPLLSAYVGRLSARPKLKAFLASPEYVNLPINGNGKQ
# Outline: as §1
# hGST M1-1 = biological target: T1, hGST M1-1 (Homo sapiens, UniProt P09488); assay: 1,536-well luminescence GST inhibition assay, hGST M1-1; conditions: for pIC50: 5 nM hGST M1-1, 10 μM PBI 3773, 40 min
# T1 sequence (P09488 2-218 limits assumed): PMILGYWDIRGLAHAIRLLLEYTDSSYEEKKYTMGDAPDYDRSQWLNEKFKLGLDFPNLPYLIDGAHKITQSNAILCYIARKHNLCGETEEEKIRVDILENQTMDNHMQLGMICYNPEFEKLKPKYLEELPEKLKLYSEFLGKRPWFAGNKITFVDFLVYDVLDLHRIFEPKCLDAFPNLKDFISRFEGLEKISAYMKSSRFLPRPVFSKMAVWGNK
# Outline: as §1
compound,measurement,setting,value
O=[N+]([O-])c1ccc(SCCCCCCCCO)c2nonc12 [NBD-8-OH],inhibitory activity (in words),[1]; against the GSTs tested,single-digit micromolar or better
Nc1c(S(=O)(=O)O)cc(Nc2ccc(Nc3nc(Cl)nc(Nc4cccc(S(=O)(=O)O)c4)n3)c(S(=O)(=O)O)c2)c2c1C(=O)c1ccccc1C2=O [Reactive Blue 2],pIC50,S. japonicum GST,7.20
same,onset of luminescence quenching relative to IC50,S. japonicum GST; S. japonicum GST,several hundred times greater
same,onset of luminescence quenching relative to IC50,hGST P1-1; hGST P1-1,approximately 60 fold
same,onset of luminescence decrease relative to IC50,hGST M1-1; hGST M1-1,8 fold
NC(CCC(=O)NC(CSc1ccc(C(=O)OCCOCCOCCOCCOC(=O)c2ccc(SCC(NC(=O)CCC(N)C(=O)O)C(=O)NCC(=O)O)c([N+](=O)[O-])c2)cc1[N+](=O)[O-])C(=O)NCC(=O)O)C(=O)O (stereo not shown) [Bis-(NB-GS)],pIC50,hGST M1-1,6.72
same,fold difference in IC50 (NBD-GS vs Bis-(NB-GS)),hGST M1-1; hGST M1-1,~ 130 fold
O=C1OC(c2ccc(O)c(S(=O)(=O)O)c2)(c2ccc(O)c(S(=O)(=O)O)c2)c2c(Br)c(Br)c(Br)c(Br)c21 [bromosulfalein],inhibition (in words),"hGST P1-1; 125 nM hGST P1-1, 100 μM PBI 1158, 60 min",lack of inhibition
NC(CCC(=O)NC(CSc1ccc([N+](=O)[O-])c2nonc12)C(=O)NCC(=O)O)C(=O)O (stereo not shown) [NBD-GS],pIC50,hGST M1-1,4.61
"O=[N+]([O-])c1ccc(Cl)c([N+](=O)[O-])c1 [CDNB, 1-chloro-2,4-dinitrobenzene]",inhibition (in words),[1]; top concentrations tested near 100 μM,partial inhibition only at the top concentrations tested
